Measurements taken from ChEMBL document CHEMBL1156976, “Enhancement of antiproliferative activity by molecular simplification of catalpol” (2010).
The source made the active and inactive calls. No cut-off for these calls is given here.

Tests used:
[1] = tested on: HeLa; assay: Decrease in cyclin D1 expression in human HeLa cells at 10 uM by Western blot analysis; format: functional, cell-based; conditions: TDE = time-dependent effect
In short: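 HeLa cells were treated for 12 and 24 h, then lysed on ice in Tris pH 8.0/NaCl/NP-40/SDS/EDTA buffer with protease and phosphatase inhibitors, and cleared at 10,000 g. Proteins were run by SDS–PAGE and transferred to PVDF. Blots were probed with anti-cyclin D1, followed by HRP secondary for 30 min. Bands were detected by luminol chemiluminescence with p-iodophenol enhancement.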

[2] = tested on: WiDr; assay: Antiproliferative activity against human WiDr cells after 48 hrs by sulforhodamine B assay; format: functional
In short: (§1)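 SRB assay in RPMI 1640 with 5% heat-inactivated FCS and 2 mM L-glutamine at 37 °C. Seeding was 15,000 cells/well for WiDr, T-47D and HeLa, and 10,000 for A2780, SW1573 and HBL-100. Compound was added on day 1 from DMSO stock (400× top final; 0.25% v/v DMSO control), in triplicate dilutions over 1–100, for 48 h. Cells were fixed with cold 50% TCA for 60 min at 4 °C and read at OD 492 nm. Percentage growth was calculated from T0 and end OD by NCI formulas, as means ± SD of 3–5 experiments.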

[3] = tested on: WiDr; assay: Induction of apoptosis in human WiDr cells assessed as late apoptotic cells at 3 uM after 24 hrs using FITC-conjugated annexin V and propidium iodide staining by flow cytometry; format: functional
In short: (§2)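 Cells were seeded at 0.25–0.5 × 10^6. After 24 h they were exposed to drug for 24 h, then kept in drug-free medium for a further 24 h. About 10,000 events were read (488/525 and 488/675 nm). Early apoptosis was AnnexinV+/PI−; late apoptosis was AnnexinV+/PI+.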

[4] = tested on: HBL-100; assay: Antiproliferative activity against human HBL100 cells after 48 hrs by sulforhodamine B assay; format: functional; conditions: HBL-100, 48 h; in short: as §1
[5] = tested on: HeLa; assay: Antiproliferative activity against human HeLa cells after 48 hrs by sulforhodamine B assay; format: functional; in short: as §1
[6] = tested on: HBL-100; assay: Cell cycle arrest in human HBL100 cells assessed as accumulation at S phase at 1 to 2 uM after 24 hrs using propidium iodide staining by flow cytometry; format: functional, cell-based
In short: (§3)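 Cells were seeded at 2.5–5 × 10^5 per well. After 24 h they were dosed at 1, 2, 3 and 5 for 24 h, then trypsinized and fixed overnight in ice-cold 70% ethanol at −20 °C. Samples were RNase-treated for 30 min at 37 °C in the dark and stained with propidium iodide. DNA content was read by flow cytometry on 25,000 cells/sample, giving sub-G1, G0/G1, S and G2/M fractions.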

[7] = tested on: HBL-100; assay: Cell cycle arrest in human HBL100 cells assessed as accumulation at G0/G1 phase at 1 to 2 uM after 24 hrs using propidium iodide staining by flow cytometry; format: functional, cell-based; in short: as §3
[8] = tested on: SW1573; assay: Cell cycle arrest in human SW1573 cells assessed as accumulation at G0/G1 phase at 1 to 2 uM after 24 hrs using propidium iodide staining by flow cytometry; format: functional, cell-based; in short: as §3
[9] = tested on: SW1573; assay: Cell cycle arrest in human SW1573 cells assessed as accumulation at S phase at 1 to 2 uM after 24 hrs using propidium iodide staining by flow cytometry; format: functional, cell-based; in short: as §3
[10] = tested on: T47D; assay: Antiproliferative activity against human T47D cells after 48 hrs by sulforhodamine B assay; format: functional; in short: as §1
[11] = tested on: HeLa; assay: Induction of apoptosis in human HeLa cells assessed as late apoptotic cells at 3 uM after 24 hrs using FITC-conjugated annexin V and propidium iodide staining by flow cytometry; format: functional; in short: as §2
[12] = tested on: WiDr; assay: Induction of apoptosis in human WiDr cells assessed as early apoptotic cells at 3 uM after 24 hrs using FITC-conjugated annexin V and propidium iodide staining by flow cytometry; format: functional; in short: as §2
[13] = tested on: SW1573; assay: Antiproliferative activity against human SW1573 cells after 48 hrs by sulforhodamine B assay; format: functional; conditions: SW1573, 48 h; in short: as §1
[14] = tested on: HBL-100; assay: Cell cycle arrest in human HBL100 cells assessed as accumulation at sub G1 phase at 3 to 5 uM after 24 hrs using propidium iodide staining by flow cytometry; format: functional, cell-based; in short: as §3
[15] = tested on: SW1573; assay: Cell cycle arrest in human SW1573 cells assessed as accumulation at sub G1 phase at 3 to 5 uM after 24 hrs using propidium iodide staining by flow cytometry; format: functional, cell-based; in short: as §3
[16] = tested on: HeLa; assay: Induction of apoptosis in human HeLa cells assessed as early apoptotic cells at 3 uM after 24 hrs using FITC-conjugated annexin V and propidium iodide staining by flow cytometry; format: functional; in short: as §2
[17] = tested on: A2780; assay: Antiproliferative activity against human A2780 cells after 48 hrs by sulforhodamine B assay; format: functional; conditions: A2780, 48 h; in short: as §1

With `CC(=O)O[C@@H]1OC=C[C@@H]2[C@H]1[C@@H](C)C[C@H]2O[Si](c1ccccc1)(c1ccccc1)C(C)(C)C` the Activity [1] was “tde”, the GI50 [2] was 1260 nM and the Activity [3] was 3.7%. The GI50 [4] was 500 nM, the GI50 [5] was 1860 nM and the Activity [6] was “inactive”. The Activity [7] was “Active”, the Activity [8] was “Active” and the Activity [9] was “inactive”. For the same molecule, the GI50 [10] was 1460 nM, the Activity [11] was 25% and the Activity [12] was 33%. For the same molecule, the GI50 [13] was 590 nM, the Activity [14] was “Active” and the Activity [15] was “Active”. It also gave an Activity [16] of 18% and a GI50 [17] of 1590 nM.

Molecule `CC(=O)O[C@H]1OC=C[C@H]2[C@@H]1[C@H](C)C[C@H]2O[Si](c1ccccc1)(c1ccccc1)C(C)(C)C` has a GI50 [2] of 1130 nM, an Activity [3] of 2.4% and a GI50 [4] of 380 nM. The GI50 [5] was 1680 nM, the GI50 [10] was 1620 nM and the Activity [11] was 12%. It also gave an Activity [12] of 23%, a GI50 [13] of 430 nM and an Activity [16] of 18%. The GI50 [17] was 1240 nM.

For `OC[C@H]1O[C@@H](O[C@@H]2OC=C[C@H]3[C@H](O)[C@@H]4O[C@]4(CO)[C@@H]23)[C@H](O)[C@@H](O)[C@@H]1O` [CATALPOL], the GI50 [2] was > 100000 nM, the GI50 [4] was > 100000 nM and the GI50 [5] was > 100000 nM. The GI50 [10] was > 100000 nM, the GI50 [13] was > 100000 nM and the GI50 [17] was > 100000 nM.
